Assays:
[1] = Cytotoxicity against HEL assessed as change in cell morphology; format: cell-based; details: human, HEL cells
Method in brief: (§1)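 Microscopic inspection of cultures exposed to test compounds. MCC is the minimum compound concentration causing a microscopically detectable alteration of cell morphology.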

Human alphaherpesvirus 3 [2] = assay: Antiviral activity against acyclovir-resistant VZV OKA infected in HEL assessed as reduction in virus-induce cytopathicity; details: Human alphaherpesvirus 3, OKA
Human betaherpesvirus 5 [3] = assay: Antiviral activity against Human cytomegalovirus AD169 infected in HEL assessed as reduction in virus-induce cytopathicity; format: functional, organism-based; details: Human betaherpesvirus 5, AD169
Human alphaherpesvirus 1 [4] = assay: Antiviral activity against HSV1 KOS infected in HEL assessed as reduction in virus-induce cytopathicity; format: functional, organism-based; details: Human alphaherpesvirus 1, KOS
Human betaherpesvirus 6 = assay: Antiviral activity against Human herpesvirus 6 infected in HEL assessed as reduction in virus-induce cytopathicity; format: functional, organism-based
Human betaherpesvirus 5 [5] = assay: Antiviral activity against Human cytomegalovirus Davis infected in HEL assessed as reduction in virus-induce cytopathicity; format: functional, organism-based; details: Human betaherpesvirus 5, Davis
Human alphaherpesvirus 1 [6] = assay: Antiviral activity against acyclovir-resistant HSV1 KOS infected in HEL assessed as reduction in virus-induce cytopathicity; format: functional, organism-based; details: Human alphaherpesvirus 1, KOS
[7] = Cytotoxicity against human HSB2 cells assessed as change in cell morphology; format: cell-based, CCRF-HSB-2; method in brief: as §1
[8] = Cytotoxicity against HEL; format: cell-based; details: human, HEL cells
Method in brief: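 HEL cells were seeded at 5 × 10³ cells/well and allowed to proliferate for 24 h, then given medium with graded compound concentrations. After 3 days at 37 °C, cells were counted with a Coulter counter. CC50 (μM) is the concentration halving proliferation relative to untreated controls, estimated from plots of cell number (% of control) against concentration.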

Human alphaherpesvirus 3 [9] = assay: Antiviral activity against acyclovir-resistant VZV 07/1 infected in HEL assessed as reduction in virus-induce cytopathicity; details: Human alphaherpesvirus 3, 07/1
Vaccinia virus = assay: Antiviral activity against Vaccinia virus infected in HEL assessed as reduction in virus-induce cytopathicity; format: functional, organism-based; details: Orthopoxvirus vaccinia
Human alphaherpesvirus 2 = assay: Antiviral activity against […] infected in HEL assessed as reduction in virus-induce cytopathicity; format: functional, organism-based; details: Human alphaherpesvirus 2, strain G

| Structure (SMILES) | MCC [1] [µM] | EC50 (Human alphaherpesvirus 3 [2]) [µM] | EC50 (Human betaherpesvirus 5 [3]) [µM] | EC50 (Human alphaherpesvirus 1 [4]) [µM] | EC50 (Human betaherpesvirus 6) [µM] | EC50 (Human betaherpesvirus 5 [5]) [µM] | EC50 (Human alphaherpesvirus 1 [6]) [µM] | MCC [7] [µM] | CC50 [8] [µM] | EC50 (Human alphaherpesvirus 3 [9]) [nM] | EC50 (Vaccinia virus) [µM] | EC50 (Human alphaherpesvirus 2) [µM] | MCC [8] [mM] | CC50 [1] [µM] |
| --- | --- | --- | --- | --- | --- | --- | --- | --- | --- | --- | --- | --- | --- | --- |
| CCCCCCCCCCCCCCCCCCOCCOP(=O)(O)CO[C@H](CO)Cn1cnc2c(N)nc(N)nc21 | ≥ 6.3 | 0.0013 | 0.041 | 0.0008 | 34.6 | 0.0094 | 0.00085 | ≥ 39.3 | 18.8 | 0.08 | 0.00074 | 0.0022 | – | – |
| Nc1nc(N)c2ncn(C[C@H]3COP(=O)(O)CO3)c2n1 | > 333 | 0.37 | 15 | 3.6 | – | 10 | 3.6 | – | > 333 | 770 | 0.53 | 4.33 | – | – |
| CC(C)(C)C(=O)OCOP1(=O)CO[C@@H](Cn2cnc3c(N)nc(N)nc32)CO1 (some centres not stated) | ≥ 231 | 0.3 | 6.94 | 2.22 | 7.63 | 6.8 | 2.41 | 62.5 | ≥ 201 | 93 | 0.183 | 1.34 | – | – |
| CC(C)(C)C(=O)OCO[P@]1(=O)CO[C@@H](Cn2cnc3c(N)nc(N)nc32)CO1 | ≥ 231 | 0.72 | 14 | 1.83 | 14.6 | 15.5 | 3.33 | 64.7 | > 222 | 160 | 0.37 | 1.78 | – | – |
| Nc1nc(N)c2ncn(C[C@@H](CO)OCP(=O)(O)OCC(F)(F)F)c2n1 | > 250 | 2.27 | 44 | 5.6 | > 62 | 54.2 | 5 | > 62 | > 250 | 430 | 7.95 | 10.7 | – | – |
| CCCCOC(=O)c1ccccc1OP1(=O)CO[C@@H](Cn2cnc3c(N)nc(N)nc32)CO1 (some centres not stated) | 103 | 0.53 | 11.5 | 5.36 | > 205 | 6.8 | 3.1 | ≥ 205 | 168 | 120 | 2.3 | 3.76 | – | – |
| CC(C)OC(=O)[C@@H](CO[P@]1(=O)CO[C@@H](Cn2cnc3c(N)nc(N)nc32)CO1)NC(=O)[C@@H](N)C(C)C | ≥ 177 | 0.73 | 12 | 5.58 | > 177 | 7.1 | 3.52 | 177 | 159 | 200 | 2.02 | 2.3 | – | – |
| CC(C)OC(=O)[C@@H](CO[P@@]1(=O)CO[C@@H](Cn2cnc3c(N)nc(N)nc32)CO1)NC(=O)[C@@H](N)C(C)C | > 177 | 1.06 | 15.2 | 7.97 | > 177 | 22.1 | 7.1 | > 177 | 148 | 250 | 2.62 | 1.42 | – | – |
| Nc1nc(N)c2ncn(C[C@H]3COP(=O)(OCC(F)(F)F)CO3)c2n1 (some centres not stated) | > 239 | 0.62 | 19.1 | 6.57 | 177 | 24.4 | 4.78 | > 239 | ≥ 219 | 170 | 2.08 | 1.91 | – | – |
| CCCCCCCCCCCCCCCCOCCO[P@]1(=O)CO[C@@H](Cn2cnc3c(N)nc(N)nc32)CO1 | 35.2 | 0.004 | 0.015 | 0.026 | > 44 | 0.008 | 0.017 | 0.5 | 28.1 | 0.7 | 0.0035 | 0.026 | – | – |
| CCCCCCCCCCCCCCCCOCCO[P@@]1(=O)CO[C@@H](Cn2cnc3c(N)nc(N)nc32)CO1 | 35.2 | 0.0018 | 0.011 | 0.01 | > 44 | 0.005 | 0.007 | 0.5 | 30 | 0.18 | 0.0026 | 0.008 | – | – |
| CCCCCCCCCCCCCCCCOCCCOP1(=O)CO[C@@H](Cn2cnc3c(N)nc(N)nc32)CO1 (some centres not stated) | 6.9 | 0.012 | 0.034 | 0.031 | 0.16 | 0.021 | 0.053 | 8.6 | 13.7 | 1.7 | 0.011 | 0.053 | – | – |
| CCCCCCCCCCCCCCCCCCOCCO[P@]1(=O)CO[C@@H](Cn2cnc3c(N)nc(N)nc32)CO1 | 6.7 | 0.045 | 0.015 | 0.03 | > 42 | 0.0034 | 0.017 | 0.5 | 129 | 10 | 0.052 | 0.037 | – | – |
| CCCCCCCCCCCCCCCCCCOCCO[P@@]1(=O)CO[C@@H](Cn2cnc3c(N)nc(N)nc32)CO1 | 6.7 | 0.0047 | 0.027 | 0.013 | > 42 | 0.008 | 0.007 | 0.5 | 15.1 | 0.7 | 0.005 | 0.011 | – | – |
| CCCCCCCCCCCCCCCCOCCCOP(=O)(O)CO[C@H](CO)Cn1cnc2c(N)nc(N)nc21 | ≥ 6.4 | 0.0027 | 0.021 | 0.0045 | 10.3 | 0.0037 | 0.0027 | 40 | ≥ 161 | 0.21 | 0.00074 | 0.0071 | – | – |
| CC(C)(C)C(=O)OCOP(=O)(O)CO[C@H](CO)Cn1cnc2c(N)nc(N)nc21 | > 227 | 0.79 | 12.9 | 2.76 | 30.6 | 11.6 | 2.95 | 227 | ≥ 227 | 340 | 1.63 | 3.15 | – | – |
| Nc1nc(N)c2ncn(C[C@@H](CO)OCP(=O)(O)O)c2n1 | > 314 | 0.22 | 11.2 | 2.86 | 17.6 | 6.4 | 1.35 | 126 | > 314 | 8.2 | 0.5 | 2.83 | – | – |
| Nc1nc2c(ncn2COCCO)c(=O)[nH]1 [ACYCLOVIR] | > 444 | – | – | – | – | – | 125 | – | – | – | – | 0.3 | 1.58 | – |
| O=c1[nH]c(=O)n([C@H]2C[C@H](O)[C@@H](CO)O2)cc1/C=C/Br [BRIVUDINE] | – | 0.016 | – | 0.03 | – | – | > 150 | – | 339 | 137000 | – | 75.3 | – | > 300 |
| Nc1ccn(C[C@@H](CO)OCP(=O)(O)O)c(=O)n1 [CIDOFOVIR] | ≥ 317 | 0.13 | 1.14 | 1.62 | – | 0.79 | 1.37 | – | 511 | 110 | 7.3 | 2.19 | – | – |
| Nc1nc2c(ncn2COC(CO)CO)c(=O)[nH]1 [GANCICLOVIR] | ≥ 392 | – | 9.4 | – | – | 10.2 | – | – | 1080 | – | – | – | – | – |
